Laboratory results taken from ChEMBL document CHEMBL1127424, “7-azetidinylquinolones as antibacterial agents. 2. Synthesis and biological activity of 7-(2,3-disubstituted-1-azetidinyl)-4-oxoquinoline- and -1,8-naphthyridine-3-carboxylic acids. Properties and structure-activity relationships of quinolones with an azetidine moiety” (J Med Chem, 1994).
Values after ≈ are worked out from the molar mass of the structure shown.

Columns and labels:
[1] = AUC (0-4 hr) ug/ml/h; assay type: ADME, cell-free; set-up: time < 4 hr; concentration or dose not given beside the values; settings: plasma
Method in brief: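 Mice dosed once orally at 50 mg/kg; blood taken from groups of six mice at 0.5, 1, 2 and 4 h. Serum drug assayed by disk agar diffusion bioassay (Bacillus subtilis ATCC 6633 on Seed Agar, 37 °C, 18 h), giving total activity.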

[2] = HPLC capacity factor (k'); assay type: ADME
Method in brief: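 Ion-pair reversed-phase HPLC on ODS-2 (10 μm) at 45 °C. Mobile phase: 10 mM sodium heptanesulfonate plus 50 mM KH2PO4 (pH 3.5)–methanol 45:55, 1 mL/min. Samples at 100 μg/mL in DMF, injected in duplicate, UV 280 nm. k' = (tR − t0)/t0.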

[3] = test system: Bacillus cereus; assay: In vitro minimum inhibitory concentration for Bacillus cereus ATCC 11778; assay type: functional
Method in brief: (§1)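 Serial 2-fold agar dilution in Mueller Hinton medium, run alongside a reference quinolone. Inoculum adjusted to 10⁸ cfu/mL; compound range 0.007–16 μg/mL.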

[4] = test system: Bacillus subtilis; assay: In vitro minimum inhibitory concentration for Bacillus subtilis ATCC 6633; assay type: functional; method in brief: as §1
[5] = test system: Escherichia coli; assay: In vitro minimum inhibitory concentration for Escherichia coli ATCC 10799; assay type: functional; method in brief: as §1
[6] = test system: Enterobacter cloacae; assay: In vitro minimum inhibitory concentration for Enterobacter cloacae ATCC 23355; assay type: functional
[7] = test system: Klebsiella pneumoniae; assay: In vitro minimum inhibitory concentration to inhibit Klebsiella pneumoniae ATCC 10031; assay type: functional; method in brief: as §1
[8] = test system: Mus musculus; assay: Evaluation of efficacy on systemic infections Escherichia coli HM-42, after oral administration in mice; assay type: functional
Method in brief: (§2)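 Single oral dose given immediately after infection, one of four doses per group, chosen from in vitro activity. Survival scored after one week. ED50 (total mg/kg protecting 50%) interpolated from survival rates.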

[9] = test system: Mus musculus; assay: Evaluation of efficacy on systemic infections Pseudomonas aeruginosa HS-116, after oral administration in mice; assay type: functional; method in brief: as §2
[10] = test system: Mus musculus; assay: Evaluation of efficacy on systemic infections Staphylococcus aureus HS-93, after oral administration in mice; assay type: functional; method in brief: as §2
[11] = test system: Morganella morganii; assay: In vitro minimum inhibitory concentration for Morganella morganii ATCC 8019; assay type: functional; method in brief: as §1
[12] = test system: Proteus vulgaris; assay: In vitro minimum inhibitory concentration for Proteus vulgaris ATCC 8427; assay type: functional; method in brief: as §1
[13] = test system: Staphylococcus epidermidis; assay: In vitro minimum inhibitory concentration for Staphylococcus epidermidis ATCC 155-1; assay type: functional; method in brief: as §1
[14] = test system: Staphylococcus aureus; assay: In vitro minimum inhibitory concentration for Staphylococcus aureus ATCC 25178; assay type: functional; method in brief: as §1
[15] = test system: Enterococcus faecalis; assay: In vitro minimum inhibitory concentration for Streptococcus faecalis ATCC 10541; assay type: functional; method in brief: as §1
[16] = test system: Pseudomonas aeruginosa; assay: In vitro minimum inhibitory concentration for Pseudomonas aeruginosa ATCC 10145; assay type: functional; method in brief: as §1
[17] = Solubility (buffer pH 7.4); assay type: physicochemical; settings: read-out: S
Method in brief: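 Excess solid shaken in 0.05 M phosphate buffer pH 7.4 for 24 h at 25 °C. Suspension filtered through 0.22 μm, discarding the first portion. Filtrate diluted in 0.1 N HCl or 0.1 N NaOH and read by UV at the compound's absorbance maximum.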

[18] = Measured ionization constant (pKa); assay type: physicochemical; settings: read-out: pKa1
Method in brief: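 Spectrophotometric titration at 20 ± 1 °C, 0.1 M ionic strength, pH varied with H2SO4 or NaOH made up in the compound stock. Absorbance followed at compound-specific wavelengths chosen from 200–400 nm scans. pKa1 and pKa2 taken as the inflection points of the two-step absorbance vs pH curve.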

Row | SMILES | AUC [1] [ng·h/mL] | Log k' [2] | MIC [3] [µg/mL] | MIC [4] [µg/mL] | MIC [5] [µg/mL] | MIC [6] [µg/mL] | MIC [7] [µg/mL] | ED50 [8] [mg/kg] | ED50 [9] [mg/kg] | ED50 [10] [mg/kg] | MIC [11] [µg/mL] | MIC [12] [µg/mL] | MIC [13] [µg/mL] | MIC [14] [µg/mL] | MIC [15] [µg/mL] | MIC [16] [µg/mL] | solubility [17] [µg/mL] | pKa [18]
1 | C[C@H]1[C@H](N)CN1c1cc2c(cc1F)c(=O)c(C(=O)O)cn2-c1ccc(F)cc1 | 16900 | 0.0755 | 0.25 (≈ 0.649 µM) | 0.06 (≈ 0.156 µM) | 0.12 (≈ 0.311 µM) | 0.06 (≈ 0.156 µM) | 0.015 (≈ 0.0389 µM) | 2.9 | 109 | 7.5 | 0.06 (≈ 0.156 µM) | 0.25 (≈ 0.649 µM) | 0.25 (≈ 0.649 µM) | 0.25 (≈ 0.649 µM) | 0.5 (≈ 1.3 µM) | 1 (≈ 2.59 µM) |  | 
2 | CC[C@H]1[C@@H](N)CN1c1c(F)cc2c(=O)c(C(=O)O)cn(C3CC3)c2c1F | 14700 | 0.1399 | 0.12 (≈ 0.33 µM) | 0.015 (≈ 0.0413 µM) | 0.12 (≈ 0.33 µM) | 0.12 (≈ 0.33 µM) | 0.015 (≈ 0.0413 µM) |  |  |  | 0.12 (≈ 0.33 µM) | 0.25 (≈ 0.688 µM) | 0.12 (≈ 0.33 µM) | 0.12 (≈ 0.33 µM) | 2 (≈ 5.5 µM) | 2 (≈ 5.5 µM) | 55.9 (≈ 154 µM) | 
3 | C[C@H]1N(c2cc3c(cc2F)c(=O)c(C(=O)O)cn3C2CC2)C[C@]1(C)N | 3800 | 0.1421 | 0.25 (≈ 0.724 µM) | 0.015 (≈ 0.0434 µM) | 0.06 (≈ 0.174 µM) | 0.015 (≈ 0.0434 µM) | 0.03 (≈ 0.0869 µM) |  |  |  | 0.06 (≈ 0.174 µM) | 0.25 (≈ 0.724 µM) | 0.12 (≈ 0.347 µM) | 0.25 (≈ 0.724 µM) | 2 (≈ 5.79 µM) | 2 (≈ 5.79 µM) | 1.3 (≈ 3.76 µM) | 
4 | CC1([N+](C)(C)C)CN(c2c(F)cc3c(=O)c(C(=O)O)cn(C4CC4)c3c2F)C1 |  |  |  |  |  |  |  |  |  |  |  |  |  |  |  |  |  | 6.03
5 | C[C@H]1[C@H](N)CN1c1cc2c(cc1F)c(=O)c1c(=O)[nH]sc1n2C1CC1 | 16200 | 0.065 | 0.06 (≈ 0.166 µM) | 0.015 (≈ 0.0416 µM) | 0.03 (≈ 0.0832 µM) | 0.015 (≈ 0.0416 µM) | 0.015 (≈ 0.0416 µM) |  |  |  | 0.03 (≈ 0.0832 µM) | 0.12 (≈ 0.333 µM) | 0.03 (≈ 0.0832 µM) | 0.06 (≈ 0.166 µM) | 0.25 (≈ 0.694 µM) | 0.25 (≈ 0.694 µM) |  | 
6 | NC1CN(c2c(F)cc3c(=O)c(C(=O)O)cn(C4CC4)c3c2Cl)C1 |  | -0.0264 |  |  |  |  |  |  |  |  |  |  |  |  |  |  |  | 5.96
7 | NC1CN(c2cc3c(cc2F)c(=O)c(C(=O)O)cn3C2CC2)C1 |  | -0.0607 |  |  |  |  |  |  |  |  |  |  |  |  |  |  |  | 6.49
8 | C[C@H]1N(c2c(F)cc3c(=O)c(C(=O)O)cn(C4CC4)c3c2F)C[C@]1(C)N | 20600 | 0.1312 | 0.25 (≈ 0.688 µM) | 0.06 (≈ 0.165 µM) | 0.12 (≈ 0.33 µM) | 0.06 (≈ 0.165 µM) | 0.03 (≈ 0.0826 µM) |  |  |  | 0.12 (≈ 0.33 µM) | 0.5 (≈ 1.38 µM) | 0.12 (≈ 0.33 µM) | 0.25 (≈ 0.688 µM) | 1 (≈ 2.75 µM) | 2 (≈ 5.5 µM) | 3.3 (≈ 9.08 µM) | 
9 | C[C@@H]1[C@@H](O)CN1c1c(F)cc2c(=O)c(C(=O)O)cn(C3CC3)c2c1F |  | 0.518 | 0.06 (≈ 0.171 µM) | 0.015 (≈ 0.0428 µM) | 0.25 (≈ 0.714 µM) | 0.12 (≈ 0.343 µM) | 0.015 (≈ 0.0428 µM) |  |  |  | 0.25 (≈ 0.714 µM) | 0.12 (≈ 0.343 µM) | 0.06 (≈ 0.171 µM) | 0.12 (≈ 0.343 µM) | 1 (≈ 2.85 µM) | 2 (≈ 5.71 µM) |  | 
10 | C[C@H]1[C@H](N)CN1c1nc2c(cc1F)c(=O)c(C(=O)O)cn2-c1ccc(F)cc1 |  | 0.0681 | 0.25 (≈ 0.647 µM) | 0.06 (≈ 0.155 µM) | 0.12 (≈ 0.311 µM) | 0.12 (≈ 0.311 µM) | 0.06 (≈ 0.155 µM) | 3.1 | > 400 | 11.9 | 0.25 (≈ 0.647 µM) | 2 (≈ 5.18 µM) | 0.25 (≈ 0.647 µM) | 0.25 (≈ 0.647 µM) | 4 (≈ 10.4 µM) | 2 (≈ 5.18 µM) |  | 
11 | C[C@H]1[C@H](N)CN1c1c(F)cc2c(=O)c(C(=O)O)cn(CCF)c2c1Cl |  | 0.0166 | 0.25 (≈ 0.672 µM) | 0.06 (≈ 0.161 µM) | 0.03 (≈ 0.0807 µM) | 0.03 (≈ 0.0807 µM) | 0.03 (≈ 0.0807 µM) |  |  |  | 0.03 (≈ 0.0807 µM) | 0.25 (≈ 0.672 µM) | 0.12 (≈ 0.323 µM) | 0.12 (≈ 0.323 µM) | 0.5 (≈ 1.34 µM) | 1 (≈ 2.69 µM) |  | 
12 | C[C@H]1[C@H](N)CN1c1c(F)cc2c(=O)c(C(=O)O)cn3c2c1SCC3 |  | -0.1195 | 1 (≈ 2.86 µM) | 0.25 (≈ 0.716 µM) | 0.5 (≈ 1.43 µM) | 0.25 (≈ 0.716 µM) | 0.25 (≈ 0.716 µM) |  |  |  | 0.25 (≈ 0.716 µM) | 1 (≈ 2.86 µM) | 0.5 (≈ 1.43 µM) | 1 (≈ 2.86 µM) | 8 (≈ 22.9 µM) | 2 (≈ 5.72 µM) |  | 
